Data set [1] has as its target T1, ATP-dependent translocase ABCB1 (Homo sapiens, UniProt P08183). As to the kind of experiment: Reversal of human MDR1-mediated multidrug resistance in mouse L5178Y cells expressing MDR1 assessed as fluorescence activity ratio at 20 uM after 10 mins by rhodamine-123 exclusion test. Type of data set: cell-based. In outline: (§1)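 Parental and MDR1-transfected L5178 cells at 2×10^6/mL in serum-free McCoy's 5A. Compound (0.5–20 µM; verapamil 22 µM as positive control) added 10 min at room temperature, then rhodamine 123 20 min at 37 °C. Cells washed twice, resuspended in PBS, flow cytometry on 10,000 cells (FSC, SSC, mean FL-1). FAR = (MDR treated/MDR control)/(parental treated/parental control); single representative experiment.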

Data set [2] concerns the target T1, ATP-dependent translocase ABCB1. As to the kind of experiment: Reversal of human MDR1-mediated multidrug resistance in mouse L5178Y cells expressing MDR1 assessed as side scatter count measured by cell size ratio at 0.5 uM after 10 mins by flow cytometry. Type of data set: cell-based. In a few lines:
as §1

For data set [3] the target is unchanged. As to the kind of experiment: Reversal of human MDR1-mediated multidrug resistance in mouse L5178Y cells expressing MDR1 assessed as forward scatter count measured by cell size ratio at 0.5 uM after 10 mins by flow cytometry. Type of data set: cell-based. In a few lines: as §1
(In flow cytometry, cells or beads pass a laser one at a time.)

Data set [4] has the same target. As to the kind of experiment: Reversal of human MDR1-mediated multidrug resistance in mouse L5178Y cells expressing MDR1 assessed as side scatter count measured by cell size ratio at 20 uM after 10 mins by flow cytometry. Type of data set: cell-based. In outline: as §1
In data set [5] the test system is L5178Y. As to the kind of experiment: Potentiation of doxorubicin-induced anticancer activity against mouse L5178Y cells expressing MDR1 assessed as fractional inhibitory concentration after 72 hrs by checkerboard microplate assay. Type of data set: functional. In outline: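 Checkerboard combination on MDR1-transfected L5178 lymphoma cells: doxorubicin diluted along one plate axis, resistance modifier along the other; 5×10^4 cells/well; 72 h at 37 °C in CO2 incubator; growth read by MTT staining. FIC = ID50 in combination/ID50 alone for each agent; summed FIX <0.5 synergism, 0.51–1 additive, 1–2 indifferent, >2 antagonism.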

Data set [6] concerns the target T1, ATP-dependent translocase ABCB1. As to the kind of experiment: Reversal of human MDR1-mediated multidrug resistance in mouse L5178Y cells expressing MDR1 assessed as mean fluorescence intensity of rhodamine-123 uptake at 2 uM after 10 mins by flow cytometry. Type of data set: cell-based. In a few lines: as §1
Data set [7] deals with L5178Y. As to the kind of experiment: Antiproliferative activity against multidrug resistance mouse L5178Y cells expressing human MDR1 after 72 hrs by MTT assay. Type of data set: functional. Conditions: read-out: ID50 (the source's name). In outline: (§2)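 L5178 mouse T-cell lymphoma cells, parental or transfected with human MDR1 via pHa MDR1/A retrovirus. Transfected cells were kept under 60 ng/mL colchicine. Cells grew in McCoy's 5A with 10% heat-inactivated horse serum at 37 °C, 5% CO2. 1×10^4 cells/well with rising compound concentrations, 72 h at 37 °C. MTT 4 h, SDS 10% overnight, OD 550 nm (ref 630 nm). % inhibition vs cell/medium controls; ID50 mean ± SD of three experiments.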
A general note: Tetrazolium assays rely on reduction of a dye to a coloured formazan, in cell work by metabolically active cells.

Data set [8] concerns the target T1, ATP-dependent translocase ABCB1. As to the kind of experiment: Reversal of human MDR1-mediated multidrug resistance in mouse L5178Y cells expressing MDR1 assessed as mean fluorescence intensity of rhodamine-123 uptake at 20 uM after 10 mins by flow cytometry. Type of data set: cell-based. In outline:
as §1

Data set [9] has the same target. In words: Reversal of human MDR1-mediated multidrug resistance in mouse L5178Y cells expressing MDR1 assessed as mean fluorescence intensity of rhodamine-123 uptake at 1 uM after 10 mins by flow cytometry. Type of data set: cell-based. In a few lines: as §1
Data set [10] has the same target. As to the kind of experiment: Reversal of human MDR1-mediated multidrug resistance in mouse L5178Y cells expressing MDR1 assessed as forward scatter count measured by cell size ratio at 2 uM after 10 mins by flow cytometry. Type of data set: cell-based. In a few lines: as §1
Data set [11] has the same target. As to the kind of experiment: Reversal of human MDR1-mediated multidrug resistance in mouse L5178Y cells expressing MDR1 assessed as fluorescence activity ratio at 1 uM after 10 mins by rhodamine-123 exclusion test. Type of data set: cell-based. In outline: as §1
Data set [12] shares this target. As to the kind of experiment: Reversal of human MDR1-mediated multidrug resistance in mouse L5178Y cells expressing MDR1 assessed as fluorescence activity ratio at 2 uM after 10 mins by rhodamine-123 exclusion test. Type of data set: cell-based. In outline: as §1
Data set [13] relates to L5178Y. As to the kind of experiment: Antiproliferative activity against mouse L5178Y cells after 72 hrs by MTT assay. Type of data set: functional. The note with it: read-out: ID50 (the source's name). In a few lines:
as §2

The target in data set [14] is T1, ATP-dependent translocase ABCB1. As to the kind of experiment: Reversal of human MDR1-mediated multidrug resistance in mouse L5178Y cells expressing MDR1 assessed as forward scatter count measured by cell size ratio at 20 uM after 10 mins by flow cytometry. Type of data set: cell-based. In outline:
as §1

The test system of data set [15] is L5178Y. As to the kind of experiment: Reversal of multidrug resistance in mouse L5178Y cells assessed as mean fluorescence intensity of rhodamine-123 uptake after 10 mins by flow cytometry. Type of data set: functional. In a few lines:
as §1

Data set [16] deals with L5178Y. In words: Reversal of human MDR1-mediated multidrug resistance in mouse L5178Y cells expressing MDR1 assessed as mean fluorescence intensity of rhodamine-123 uptake after 10 mins by flow cytometry. Type of data set: functional. In outline: as §1
In data set [17] the target is T1, ATP-dependent translocase ABCB1. As to the kind of experiment: Reversal of human MDR1-mediated multidrug resistance in mouse L5178Y cells expressing MDR1 assessed as side scatter count measured by cell size ratio at 2 uM after 10 mins by flow cytometry. Type of data set: cell-based. In outline:
as §1

The target is the same in data set [18]. In words: Reversal of human MDR1-mediated multidrug resistance in mouse L5178Y cells expressing MDR1 assessed as fluorescence activity ratio at 0.5 uM after 10 mins by rhodamine-123 exclusion test. Type of data set: cell-based. In outline: as §1
Data set [19] has the same target. As to the kind of experiment: Reversal of human MDR1-mediated multidrug resistance in mouse L5178Y cells expressing MDR1 assessed as mean fluorescence intensity of rhodamine-123 uptake at 0.5 uM after 10 mins by flow cytometry. Type of data set: cell-based. In outline:
as §1

A short description of data set [20]: Octanol-water partition coefficient, log D of the compound. Type of data set: physicochemical.
For data set [21], the target named is T1, ATP-dependent translocase ABCB1. As to the kind of experiment: Reversal of human MDR1-mediated multidrug resistance in mouse L5178Y cells expressing MDR1 assessed as forward scatter count measured by cell size ratio at 1 uM after 10 mins by flow cytometry. Type of data set: cell-based. In outline: as §1
Data set [22] shares this target. In words: Reversal of human MDR1-mediated multidrug resistance in mouse L5178Y cells expressing MDR1 assessed as side scatter count measured by cell size ratio at 1 uM after 10 mins by flow cytometry. Type of data set: cell-based. In a few lines:
as §1

Data set [23] has as its system L5178Y. In words: Reversal of human MDR1-mediated multidrug resistance in mouse L5178Y cells expressing MDR1 fluorescence activity ratio of rhodamine-123 uptake after 10 mins by flow cytometry.

T1 sequence (P08183 whole entry): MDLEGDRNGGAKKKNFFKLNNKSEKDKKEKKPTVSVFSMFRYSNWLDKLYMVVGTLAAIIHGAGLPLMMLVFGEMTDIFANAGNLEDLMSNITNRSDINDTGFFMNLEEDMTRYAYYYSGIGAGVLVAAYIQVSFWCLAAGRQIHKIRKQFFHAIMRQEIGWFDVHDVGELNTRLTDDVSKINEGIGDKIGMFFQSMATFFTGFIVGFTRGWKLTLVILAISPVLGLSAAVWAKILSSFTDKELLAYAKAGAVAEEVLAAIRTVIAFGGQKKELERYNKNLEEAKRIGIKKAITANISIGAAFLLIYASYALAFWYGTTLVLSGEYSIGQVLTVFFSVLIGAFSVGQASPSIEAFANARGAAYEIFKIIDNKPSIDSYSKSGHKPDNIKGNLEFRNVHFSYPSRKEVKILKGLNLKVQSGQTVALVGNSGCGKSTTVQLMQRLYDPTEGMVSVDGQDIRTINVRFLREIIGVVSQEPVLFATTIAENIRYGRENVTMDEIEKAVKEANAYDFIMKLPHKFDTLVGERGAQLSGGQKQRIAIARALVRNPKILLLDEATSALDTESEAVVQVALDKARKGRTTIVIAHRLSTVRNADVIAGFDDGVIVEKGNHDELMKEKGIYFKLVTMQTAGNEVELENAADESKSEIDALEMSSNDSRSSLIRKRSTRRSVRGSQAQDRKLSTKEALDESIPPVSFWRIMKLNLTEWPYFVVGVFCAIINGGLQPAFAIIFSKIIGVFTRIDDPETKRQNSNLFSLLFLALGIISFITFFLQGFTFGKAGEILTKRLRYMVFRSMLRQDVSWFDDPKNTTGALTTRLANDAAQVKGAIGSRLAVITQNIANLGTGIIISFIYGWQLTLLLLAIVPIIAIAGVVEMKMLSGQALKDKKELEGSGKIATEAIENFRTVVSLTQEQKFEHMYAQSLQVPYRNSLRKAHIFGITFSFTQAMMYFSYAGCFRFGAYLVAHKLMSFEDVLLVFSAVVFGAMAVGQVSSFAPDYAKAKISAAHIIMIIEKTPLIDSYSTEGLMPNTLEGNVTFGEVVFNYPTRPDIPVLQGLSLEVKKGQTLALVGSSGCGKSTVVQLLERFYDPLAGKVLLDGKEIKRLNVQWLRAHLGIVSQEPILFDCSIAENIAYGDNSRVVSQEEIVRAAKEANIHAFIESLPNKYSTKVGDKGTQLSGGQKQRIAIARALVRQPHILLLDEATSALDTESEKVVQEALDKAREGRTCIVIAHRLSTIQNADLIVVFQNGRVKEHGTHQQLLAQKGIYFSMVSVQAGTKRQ

For orientation: logD means the decadic logarithm of the distribution of all forms, ionised or not, between an organic phase and buffer at a given pH. The low end stands for lower lipophilicity, the high end for higher lipophilicity. Turning to `CO[C@H]1C=C2[C@@H](CC[C@H](O)C2(C)C)[C@]2(C)CC[C@]3(C)[C@@H]([C@H](C)C[C@@H](O)C=C(C)C)CC[C@@]3(C)[C@H]12` [KARAVELAGENIN C], the Activity in data set [1] is 46; in data set [2], 215.3; in data set [3], 456.4; in data set [4], 206.8; in [6] it was 365.7; in data set [8] it was 399.5. In addition, the Activity in [9] is 130; in data set [10], 468.8; in data set [11] it was 15; in data set [12], 42.1; in data set [14] it was 551.8; in the data set with L5178Y [15], 1034.3. The Activity in the data set with L5178Y [16] is reported as 9.5; in [17], 215.4; in data set [18], 1.5; in [19], 12.7; in data set [21], 460.7; in data set [22] it was 217.8. Also, the “fractional inhibitory concentration index (FICI)” value with L5178Y [5] came out at 0.28. The IC50 in the data set on L5178Y [7] is 16.8 µM; with L5178Y [13] it was 6.3 µM. The logD in data set [20] turned out to be 7.3.
As to `COc1ccc(CCN(C)CCCC(C#N)(c2ccc(OC)c(OC)c2)C(C)C)cc1OC` (centres undefined) [VERAPAMIL], the FAR with L5178Y [23] amounted to 7.4. Also, the Activity in the data set with L5178Y [16] came out at 97.1.

For the origin of these results see ChEMBL document CHEMBL1152588, “New potent P-glycoprotein modulators with the cucurbitane scaffold and their synergistic interaction with doxorubicin on resistant cancer cells” (Bioorg Med Chem, 2009).
